Compound activity (PubChem)
In the library only some 2.1% were active in any assay of this set; here they are far more common.
Runt-CBFb FRET – Runt domain-CBFb interaction inhibition; Q01196+Q13951; Cerulean-Runt/Venus-CBFb FRET ratio 530/480, 1 h; inhibition, % at 20 µM; 0.46% of 220,000 active; AID 1496;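 active = inhibition over about 50% at 20 µM in the single-dose screen, limit read from the data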
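Buffer or medium: Tris pH 7.5 buffer with BSA. Assay system: Cerulean-labeled Runt domain protein. Amount: each fluorescent fusion protein 100 nM. Read-out basis: loss of energy transfer signal. Incubation: 1 h compound exposure, room temperature. Probe or stimulus: Venus-CBFb binding partner, 100 nM. Detection: FRET, excitation 422 nm, emission at 530 and 480 nm.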
p-CIP stab down – lowers stability of the mouse p/CIP coactivator protein. decrease of EGFP signal, % at 10 µM. Q05BA5. F442A p/CIP-EGFP cells, EGFP fluorescence, 16 h. 0.01% of 290,000 active. AID 1984;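 active = EGFP signal decrease of at least 30% at 10 µM or well 3 SD below plate mean, unless failing retest; inactive = the rest, including hits failing retest or dose response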
Hck Nef HTS – human Hck-Nef kinase inhibition; P08631; Recombinant Hck-YEEI plus Nef, Z-Lyte FRET kinase assay; inhibition, % at 20 µM; 0.68% of 220,000 active;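 active = Hck-Nef kinase inhibition above about 50%, limit read from the data; inactive = inhibition below that limit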
Runt-SMMHC FRET – blocks binding of human RUNX1 Runt domain to CBFb-SMMHC. Q01196+Q13951. Cerulean-Runt/Venus-CBFb-SMMHC FRET ratio 530/480, 1 h. inhibition, % at 20 µM. 0.74% of 220,000 active;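 active = mean inhibition across duplicate retests at 20 µM reaching about 50%, limit read from the data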;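 note: inhibitors lower the FRET ratio by blocking Runt binding to CBFb-SMMHC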
RanGTP-Imp inh – disruptors of Ran-importin-beta complex formation – biochemical, FRET, CFP-Ran, YFP-importin-beta, homogeneous, primary screen | cell-free CFP-Ran/YFP-importin-beta FRET ratio | inhibition, % (no concentration beside the values) | 1.1% of 300,000 active | AID 2216;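 active = more than half of the replicate wells show a fall in the fluorescence ratio signal beyond about 16%, limit read from the data, passing the limit was not always enough; inconclusive = exactly half of the replicate wells pass the set limit; inactive = fewer than half of replicates pass the limit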
Pemphigus Ab inh – blocks pemphigus antibody binding to human desmoglein-3 | 0.48% of 310,000 active | P32926 | DSG3-coupled beads, scFv-anti-DSG3-GFP binding, flow cytometry; hits give low values | binding (percent of control), % at 10 µM;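 active = binding more than 3 SD below its plate's average and above zero; inconclusive = below that plate limit but binding exactly zero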;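 note: hits lower antibody fragment binding to DSG3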
Numbers stand for hits.

CC(C)c1ccc(N(CC(=O)NC2CCCCC2)C(=O)CCC(=O)Nc2ccccn2)cc1 was read as p-CIP stab down inactive, RanGTP-Imp inh inactive and Pemphigus Ab inh 62.
Screening O=C(Cn1cnc2c(nnn2Cc2ccccc2)c1=O)c1ccccc1 returned Runt-CBFb FRET inactive, p-CIP stab down inactive, Hck Nef HTS inactive, Runt-SMMHC FRET inactive, RanGTP-Imp inh inactive and Pemphigus Ab inh inactive.
`COc1ccc(OC)c(-n2c(N)c(C(=O)NCC3CCCO3)c3nc4ccccc4nc32)c1` (configuration not stated) gave Runt-CBFb FRET inactive, p-CIP stab down inactive, Hck Nef HTS inactive, Runt-SMMHC FRET inactive, RanGTP-Imp inh inactive and Pemphigus Ab inh inactive.
For CN(C)c1ccc(S(=O)(=O)N2CCCCC2)cc1NC(=O)COc1ccccc1F the results were Runt-CBFb FRET inactive, p-CIP stab down inactive, Hck Nef HTS inactive, Runt-SMMHC FRET inactive, RanGTP-Imp inh inconclusive and Pemphigus Ab inh inactive.
Screening O=C(Nc1cccc(O)c1)C1CC(c2ccc(Cl)cc2)=NO1 (configuration not stated) returned p-CIP stab down inactive, RanGTP-Imp inh inactive and Pemphigus Ab inh inactive.
For O=C(NCCCN1CCCC1=O)c1cccc(S(=O)(=O)Nc2ccc(Br)cc2)c1 the results were RanGTP-Imp inh inactive and Pemphigus Ab inh inactive.
For Nc1cccc2c1C(=O)N(Cc1cccc(Cl)c1)C2=O the results were Runt-CBFb FRET inactive, p-CIP stab down inactive, Hck Nef HTS inactive, Runt-SMMHC FRET 93, RanGTP-Imp inh inactive and Pemphigus Ab inh inactive.
Screening COC(C[C@@H]1O[C@H]1[C@H](O)[C@@H](C)OCc1ccccc1)OC returned RanGTP-Imp inh inactive.
O=C(Oc1ccc2ccc(=O)oc2c1)c1ccccc1 was read as p-CIP stab down inactive, RanGTP-Imp inh inactive and Pemphigus Ab inh inactive.
COCC(C)OC(=O)C(C#N)c1nc2ccccc2nc1N1CCN(Cc2ccccc2)CC1 (configuration not stated) was read as Runt-CBFb FRET inactive, p-CIP stab down inactive, Hck Nef HTS inactive, Runt-SMMHC FRET 72.3, RanGTP-Imp inh inactive and Pemphigus Ab inh inactive.
For Cc1nn(-c2ccccc2)c2[nH]c(=O)c(CNc3ccc(N4CCOCC4)cc3)cc12 the results were Runt-CBFb FRET inactive, p-CIP stab down inactive, Hck Nef HTS inactive, Runt-SMMHC FRET inactive, RanGTP-Imp inh inactive and Pemphigus Ab inh 76.
`COc1ccc(Cn2c(/C=C/c3ccccc3)nc3ccccc32)cc1` gave Runt-CBFb FRET inactive, p-CIP stab down inactive, Hck Nef HTS inactive, Runt-SMMHC FRET inactive, RanGTP-Imp inh 28.2 and Pemphigus Ab inh inactive.
For CCCCC[C@H]1CN(Cc2ccc(OC)cc2)C(=O)[C@@H]1CC(=O)NCc1ccccc1 the results were p-CIP stab down inactive, RanGTP-Imp inh inactive and Pemphigus Ab inh inactive.
For Cc1cc(/C=C2\SC(=S)N(C)C2=O)c(C)n1-c1ccccc1O the results were RanGTP-Imp inh 44 and Pemphigus Ab inh inactive.
`CCCC(=O)Nc1nn(C)c2nc3cc(C)ccc3cc12` gave Runt-CBFb FRET inactive, p-CIP stab down inactive, Runt-SMMHC FRET inactive and RanGTP-Imp inh inactive.
COc1ccc(NC(=O)c2ccc3c(c2)OCO3)cc1Cl was read as Runt-CBFb FRET inactive, p-CIP stab down inactive, Hck Nef HTS inactive, Runt-SMMHC FRET inactive, RanGTP-Imp inh inactive and Pemphigus Ab inh 46.
For CCOC(=O)C1=C(O)C(=O)N(C2CCCCC2)C1 the results were Runt-CBFb FRET inactive, p-CIP stab down inactive, Hck Nef HTS inactive, Runt-SMMHC FRET inactive, RanGTP-Imp inh inactive and Pemphigus Ab inh inactive.
CCc1cc2cc(C)c(C)cc2nc1SCC(=O)Nc1cc(C)on1 was read as Runt-CBFb FRET inactive, p-CIP stab down inactive, Hck Nef HTS inactive, Runt-SMMHC FRET inactive, RanGTP-Imp inh inactive and Pemphigus Ab inh 60.
CC(C)(C)NS(=O)(=O)c1ccc(CCC(=O)Nc2ccc3c(c2)OCCO3)cc1 was read as Runt-CBFb FRET inactive, p-CIP stab down inactive, Hck Nef HTS inactive, Runt-SMMHC FRET inactive, RanGTP-Imp inh inactive and Pemphigus Ab inh inactive.
CN(C(=O)COC(=O)c1ccc(-c2ccc(O)cc2)cc1)C1CCS(=O)(=O)C1 (configuration not stated) was read as Runt-CBFb FRET inactive, p-CIP stab down inactive, Hck Nef HTS inactive, Runt-SMMHC FRET inactive, RanGTP-Imp inh inactive and Pemphigus Ab inh 70.
For COc1cc(NC(=O)COc2ccccc2Cl)ccc1NC(=O)c1cccs1 the results were p-CIP stab down inactive, RanGTP-Imp inh inactive and Pemphigus Ab inh 6.8.
`C/C=C/Cn1c(SCc2ccc(C)cc2)nc2c1c(=O)[nH]c(=O)n2C` gave Runt-CBFb FRET inactive, p-CIP stab down inactive, Hck Nef HTS inactive, Runt-SMMHC FRET inactive, RanGTP-Imp inh inactive and Pemphigus Ab inh 71.
C=CCNC(=S)NNC(=O)c1cccc(Br)c1 was read as Runt-CBFb FRET inactive, p-CIP stab down inactive, Hck Nef HTS inactive, Runt-SMMHC FRET inactive, RanGTP-Imp inh inactive and Pemphigus Ab inh inactive.
For CC1CC(C)CN(CCC(=O)Nc2ccc(Br)cc2)C1 (configuration not stated) the results were p-CIP stab down inactive, RanGTP-Imp inh inactive and Pemphigus Ab inh inactive.
CCOc1ccc(N2CC(C(=O)Nc3ccncc3)CC2=O)cc1 (configuration not stated) was read as p-CIP stab down inactive, RanGTP-Imp inh inactive and Pemphigus Ab inh 54.0.
`O=C(Cc1n[nH]c(=O)c2ccccc12)Nc1cc(C(F)(F)F)ccc1-n1cncn1` gave Pemphigus Ab inh inactive.
`CS(=O)(=O)Nc1ccc(C2=NN(S(C)(=O)=O)C(c3ccc4c(c3)OCO4)C2)cc1` (configuration not stated) gave Runt-CBFb FRET inactive, p-CIP stab down inactive, Hck Nef HTS inactive, Runt-SMMHC FRET inactive, RanGTP-Imp inh inactive and Pemphigus Ab inh inactive.
Screening Cc1ccc(C(C)C)cc1OCCn1cncn1 returned p-CIP stab down inactive, RanGTP-Imp inh inactive and Pemphigus Ab inh inactive.
Screening C[C@H]1CC[C@@]2(O[C@H](CCO)C[C@H](O)[C@H]2O)O1 returned RanGTP-Imp inh inactive and Pemphigus Ab inh inactive.
For COc1ccc(O)c(/C=N/NC(=O)CCC(=O)Nc2ccc(F)cc2)c1 the results were p-CIP stab down inactive, RanGTP-Imp inh inactive and Pemphigus Ab inh inconclusive.
`COc1nc(N)c(S(=O)(=O)c2ccccc2)cc1C#N` gave Runt-CBFb FRET inactive, p-CIP stab down inactive, Hck Nef HTS inactive, Runt-SMMHC FRET 99, RanGTP-Imp inh inactive and Pemphigus Ab inh inactive.
`CCn1ncc(Br)c1C(=O)Nc1sc2c(c1C(N)=O)CCC2` gave Runt-CBFb FRET inactive, p-CIP stab down inactive, Hck Nef HTS inactive, Runt-SMMHC FRET inactive, RanGTP-Imp inh 47 and Pemphigus Ab inh inactive.
For C#CCn1c(O)c(N=NC(=O)CNC(=O)c2cccnc2)c2ccccc21 the results were p-CIP stab down inactive, RanGTP-Imp inh inactive and Pemphigus Ab inh inactive.
Screening CCc1c(-c2ccccc2)nc2nc(C)c(C)nn12 returned Runt-CBFb FRET inactive, p-CIP stab down inactive, Hck Nef HTS inactive, Runt-SMMHC FRET inactive, RanGTP-Imp inh 50 and Pemphigus Ab inh 33.
CCc1ccc(C(=O)/C=C2\Sc3ccccc3NC2=O)cc1 was read as Runt-CBFb FRET inactive, p-CIP stab down inactive, Hck Nef HTS inactive, Runt-SMMHC FRET inactive, RanGTP-Imp inh inactive and Pemphigus Ab inh inactive.
